# Source: PubChem BioAssay AID540322 (Johns Hopkins Ion Channel Center, 2011)
# Target: Potassium channel subfamily K member 9 (Homo sapiens) (UniProt Q9NPC2)
# Experiment: concentration-dependent TASK-3 (KCNK9) blockade – HEK293 cells, thallium flux, round II, SAR follow-up (AID 540322)
# Conditions: HEK293-KCNK9, FluxOR thallium flux fluorescence
# How it was run: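 System: stable KCNK9-expressing HEK293 cells; Also added: K2SO4 plus Tl2SO4 stimulus (5x stock); Doses: multi-concentration series; Times: dye 90 min, compound 20 min, room temperature; Detection: FluxOR thallium-sensitive dye fluorescence, 110 s kinetic read post-stimulus; Evaluation: IC50 from normalized fluorescence change; Repeats: replicate concentration-response data per compound.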
# Sequence of Potassium channel subfamily K member 9 (Homo sapiens) (Q9NPC2 whole entry, looked up): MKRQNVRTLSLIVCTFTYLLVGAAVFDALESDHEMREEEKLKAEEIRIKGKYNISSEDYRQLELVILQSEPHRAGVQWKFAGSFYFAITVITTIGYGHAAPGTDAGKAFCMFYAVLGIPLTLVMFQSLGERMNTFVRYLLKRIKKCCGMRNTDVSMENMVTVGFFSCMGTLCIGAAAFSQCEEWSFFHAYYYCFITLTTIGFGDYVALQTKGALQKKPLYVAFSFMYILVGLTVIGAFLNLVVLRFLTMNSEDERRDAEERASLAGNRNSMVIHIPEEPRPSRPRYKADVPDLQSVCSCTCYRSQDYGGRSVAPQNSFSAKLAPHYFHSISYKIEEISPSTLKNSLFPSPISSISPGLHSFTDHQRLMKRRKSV
row,IC50 [nM],SMILES
1,29300,COc1cccc(C(=O)Nc2cccc(NC(=O)c3cccc(C)c3)c2)c1
2,6480,Cc1ccccc1C(=O)Nc1cccc(NC(=O)c2ccccc2)c1
3,1040,CCOc1ccccc1C(=O)Nc1cccc(NC(=O)c2ccccc2C(F)(F)F)c1
4,840,COc1ccccc1-c1n[nH]c(=S)n1C(C)C1CC2CCC1C2 (stereo not given)
5,2720,COc1ccccc1C(=O)Nc1cccc(NC(=O)c2cccc(C)c2)c1
6,1670,Cc1cccc(C(=O)Nc2cccc(NC(=O)c3ccco3)c2)c1
7,5780,O=C(Nc1ccccc1Cl)c1cccc(NC(=O)C2CCCC2)c1
8,1320,COc1ccccc1NC(=O)c1cccc(NC(=O)c2ccccc2C(F)(F)F)c1
9,470,CC(C1CC2CCC1C2)n1c(-c2ccccc2Cl)n[nH]c1=S (stereo not given)
10,320,CCOc1ccccc1NC(=O)c1cccc(NC(=O)c2ccccc2C(F)(F)F)c1
11,1840,CCOc1ccccc1NC(=O)c1cccc(NC(=O)C2CCCC2)c1
12,5370,O=C(Nc1cccc(NC(=O)c2ccccn2)c1)c1ccccc1
13,13400,Cc1cccc(C(=O)Nc2cccc(NC(=O)c3cccc(Cl)c3)c2)c1
14,3390,Cc1cccc(C(=O)Nc2cccc(NC(=O)c3ccccc3OCC(C)C)c2)c1
15,25900,COc1cccc(C(=O)Nc2cccc(NC(=O)c3ccccc3)c2)c1
16,290,CCOc1ccccc1NC(=O)c1cccc(NC(=O)c2cccc(C)c2)c1
17,1980,CCOc1ccccc1C(=O)Nc1cccc(NC(=O)c2ccccc2OC)c1
18,19800,Cc1cccc(C(=O)Nc2cccc(NC(=O)c3ccccc3Cl)c2)c1
19,12900,Cc1cccc(C(=O)Nc2cccc(NC(=O)c3ccccc3C(F)(F)F)c2)c1
20,570,CCOc1ccccc1C(=O)Nc1cccc(NC(=O)c2cccc(C)c2)c1
21,11900,Cc1cccc(C(=O)Nc2cccc(NC(=O)C3CCCCC3)c2)c1
22,1730,COc1ccc(-c2n[nH]c(=S)n2C(C)C2CC3CCC2C3)cc1 (stereo not given)

row,IC50 [nM],SMILES
1,210,COc1cccc(-c2n[nH]c(=S)n2C(C)C2CC3CCC2C3)c1 (stereo not given)
2,1840,CCOc1ccccc1NC(=O)c1cccc(NC(=O)c2cccc(Cl)c2)c1
3,4070,CCOc1cccc(NC(=O)c2cccc(NC(=O)C3CCCC3)c2)c1
4,2160,COc1ccccc1NC(=O)c1cccc(NC(=O)C2CCCCC2)c1
5,4170,CCOc1ccccc1NC(=O)c1cccc(NC(=O)CC2CCCC2)c1
6,30600,CCOc1ccccc1NC(=O)c1cccc(NC(=O)C(C)(C)C)c1
7,3490,COc1ccccc1C(=O)Nc1cccc(NC(=O)c2ccccc2C)c1
8,800,CCOc1ccccc1NC(=O)c1cccc(NC(=O)c2ccccc2OC(F)(F)F)c1
9,1300,CCOc1ccccc1NC(=O)c1cccc(NC(=O)C2CCCCC2)c1
10,720,Cc1ccccc1-c1n[nH]c(=S)n1C(C)C1CC2CCC1C2 (stereo not given)
11,1920,CCOc1ccccc1NC(=O)c1cccc(NC(=O)CC2CCCCC2)c1
12,7210,O=C(Nc1cccc(NC(=O)c2ccccc2C(F)(F)F)c1)c1ccccc1
13,1180,CCOc1ccccc1NC(=O)c1cccc(NC(=O)c2ccccc2OC)c1
14,990,Cc1cccc(C(=O)Nc2cccc(NC(=O)c3cccc(C)c3)c2)c1
15,740,COc1ccccc1C(=O)Nc1cccc(NC(=O)c2ccccc2C(C)C)c1
16,10200,CCOc1ccccc1NC(=O)c1cccc(NC(=O)C2CC2)c1
17,1820,Cc1cccc(C(=O)Nc2cccc(NC(=O)c3ccccc3)c2)c1
18,1410,COc1ccccc1NC(=O)c1cccc(NC(=O)c2ccccc2)c1
19,2630,CCOc1ccccc1NC(=O)c1cccc(NC(=O)c2ccccc2Cl)c1
20,1380,CCOc1ccccc1NC(=O)c1cccc(NC(=O)c2cccc(C(F)(F)F)c2)c1
21,4250,CC(C1CC2CCC1C2)n1c(-c2ccoc2)n[nH]c1=S (stereo not given)
22,2630,COc1ccccc1NC(=O)c1cccc(NC(=O)CC2CCCC2)c1

row,IC50 [nM],SMILES
1,4290,CCOc1ccccc1NC(=O)c1cccc(NC(=O)c2ccccc2C)c1
2,1740,COc1ccccc1C(=O)Nc1cccc(NC(=O)c2ccccc2)c1
3,10300,CC(C1CC2CCC1C2)n1c(C2CCOC2)n[nH]c1=S (stereo not given)
4,6850,Cc1cccc(C(=O)Nc2cccc(NC(=O)c3cccs3)c2)c1
5,3620,COc1ccccc1C(=O)Nc1cccc(NC(=O)c2ccccc2OC)c1
6,1110,CCOc1ccccc1C(=O)Nc1cccc(NC(=O)C2CCCC2)c1
7,440,CC(C1CC2CCC1C2)n1c(-c2cccc(Cl)c2)n[nH]c1=S (stereo not given)
8,320,CC(C1CC2CCC1C2)n1c(-c2ccco2)n[nH]c1=S (stereo not given)
9,1050,Cc1cccc(C(=O)Nc2cccc(NC(=O)c3ccccc3OC(F)(F)F)c2)c1
10,1430,CCOc1ccccc1NC(=O)c1cccc(NC(=O)c2ccccc2)c1
11,1170,COc1ccccc1C(=O)Nc1cccc(NC(=O)c2ccccc2OC(F)(F)F)c1
12,19200,COc1cccc(OC)c1C(=O)Nc1cccc(NC(=O)c2cccc(C)c2)c1
13,2390,Cc1cccc(C(=O)Nc2cccc(NC(=O)c3ccccc3C(C)C)c2)c1
14,1550,COc1ccccc1NC(=O)c1cccc(NC(=O)C2CCCC2)c1
15,8000,O=C(Nc1cccc(NC(=O)C2CCCCC2)c1)c1ccccc1
16,2330,CCOc1ccccc1NC(=O)c1cccc(NC(=O)c2cccc(OC)c2)c1
17,3020,COc1ccccc1NC(=O)c1cccc(NC(=O)c2ccccc2OC)c1
18,1000,CC(C1CC2CCC1C2)n1c(-c2ccsc2)n[nH]c1=S (stereo not given)
19,520,CC(C1CC2CCC1C2)n1c(-c2ccccc2)n[nH]c1=S (stereo not given)
20,940,Cc1cccc(C(=O)Nc2cccc(NC(=O)c3ccccc3C)c2)c1
21,14700,CCOc1ccccc1NC(=O)c1cccc(NC(=O)c2ccc(C)cc2)c1
